The results in this text go back to ChEMBL document CHEMBL2029221, “Acylprolinamides: a new class of peptide deformylase inhibitors with in vivo antibacterial activity” (Bioorg Med Chem Lett, 2012).

Usually clearance stands for the rate of elimination divided by the concentration. For orientation: bioavailability means dose-corrected exposure relative to a reference, in per cent. By IC50 is commonly meant the point on the concentration scale where inhibition reaches its midpoint.

Each structure is given as a SMILES string. Converted amounts (≈) assume the structure as drawn.

Data set [1] relates to Canis familiaris. In words: Dose normalized AUC (0 to infinity) in dog at 6.5 mg/kg, po. To be noted: in vivo. The data set is classed as ADME, organism-based, Canis lupus familiaris. Also on record: dose 6.5 mg/kg, route oral. A digest of the protocol: (§1)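 Single-compound pharmacokinetics with n = 3 per species, given i.v. and p.o. Reported measures are plasma clearance after i.v. dosing, dose-normalized AUC(0–inf) after oral dosing, and oral bioavailability.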

The test system of data set [2] is Moraxella catarrhalis. In words: Antibacterial activity against Moraxella catarrhalis 1502 by broth microdilution method. The data set is classed as functional. A digest of the protocol: (§2)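 Broth microdilution following NCCLS document M7-A4. Serial two-fold dilutions from 0.06 to 64 mcg/ml were tested. The MIC was the lowest concentration preventing visible growth, with the endpoint read with the aid of a mirror reader.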
(Broth dilution looks for growth in wells or tubes with falling amounts of substance.)

Data set [3] in a line: Plasma clearance in monkey at 3 mg/kg, iv. In kind it is ADME, organism-based, Macaca mulatta. Also noted: dose 3 mg/kg, route intravenous. To be noted: rhesus monkey. A digest of the protocol: as §1
Data set [4] in a line: Plasma clearance in dog at 4.5 mg/kg, iv. In kind it is ADME, organism-based, Canis lupus familiaris. Also on record: dose 4.5 mg/kg, route intravenous. A digest of the protocol: as §1
Data set [5] is described as follows: Oral bioavailability in rat at 27.1 mg/kg. The data set is classed as ADME, organism-based. To be noted: in vivo. Summed up: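 Rat oral bioavailability (n = 3) was estimated from a non-crossover study comparing i.v. and p.o. dosing.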
Data set [6] in a line: Inhibition of Haemophilus influenzae PDF assessed as formate release from fMAS peptide substrate after 20 mins by formate dehydrogenase coupled assay. Summed up: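 Coupled assay in which formate released from the fMAS peptide is oxidized by formate dehydrogenase, reducing NAD to NADH, read as the rise in absorbance at 340. Reactions were started by adding PDF and velocities measured for 20 min at 25 °C. Values are the mean of at least 2 runs.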

Data set [7] relates to Streptococcus pneumoniae. In words: Antibacterial activity against Streptococcus pneumoniae 1629 infected in rat respiratory tract infection model assessed as reduction in bacterial count at 75 mg/kg, po bid for 4 days relative to control. In kind it is functional. A digest of the protocol: (§3)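 Rat respiratory tract infection models with oral b.i.d. dosing. Efficacy was read as bacterial lung counts (log10 cfu/mL) compared with non-treated controls.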

Data set [8] can be described thus: Metabolic stability of the compound in rat blood assessed as compound remaining at 2000 ng/mL after 2 hrs. To be noted: read-out: Stability. The data set is classed as ADME, tissue-based.
Data set [9] addresses T1, Peptide deformylase (Streptococcus pneumoniae serotype 4 (strain ATCC BAA-334 / TIGR4), UniProt Q9F2F0).
T1 sequence (Q9F2F0 whole entry): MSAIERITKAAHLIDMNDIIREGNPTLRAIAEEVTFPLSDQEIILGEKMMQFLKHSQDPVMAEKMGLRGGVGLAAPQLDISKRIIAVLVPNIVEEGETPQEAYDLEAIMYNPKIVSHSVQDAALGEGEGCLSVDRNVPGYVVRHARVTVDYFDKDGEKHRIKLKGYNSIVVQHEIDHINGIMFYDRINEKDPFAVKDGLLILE
The experiment in a line: Inhibition of Streptococcus pneumoniae PDF assessed as formate release from fMAS peptide substrate after 20 mins by formate dehydrogenase coupled assay.

Data set [10] is described as follows: Oral bioavailability in dog at 6.5 mg/kg. In kind it is ADME, organism-based, Canis lupus familiaris. The settings on record: in vivo. Summed up: as §1
The test system of data set [11] is Rattus norvegicus. The experiment in a line: Dose normalized AUC (0 to infinity) in rat at 27.1 mg/kg, po. In kind it is ADME, organism-based. Also noted: dose 27.1 mg/kg, route oral. To be noted: in vivo. A digest of the protocol:
as §1

Data set [12] has as its system Haemophilus influenzae. In words: Antibacterial activity against Haemophilus influenzae H128 infected in rat respiratory tract infection model assessed as reduction in bacterial count at 300 mg/kg, po bid for 2 days relative to control. The data set is classed as functional. A digest of the protocol: as §3
Data set [13] has as its system Streptococcus pneumoniae. The experiment in a line: Antibacterial activity against Streptococcus pneumoniae 1629 infected in rat respiratory tract infection model assessed as reduction in bacterial count at 150 mg/kg, po bid for 4 days relative to control. In kind it is functional. A digest of the protocol:
as §3

The nature of data set [14]: Metabolic stability of the compound in human blood assessed as compound remaining at 2000 ng/mL after 2 hrs. The data set is classed as ADME, tissue-based. To be noted: read-out: Stability. A digest of the protocol:
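Samples (n = 3) were spiked into fresh human blood at 2000 ng/mL, incubated at 37 °C for 120 min, and reported as % recovered at 2 h.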

The target in data set [15] is T2, Peptide deformylase (Staphylococcus aureus, UniProt P68826).
T2 sequence (P68826 whole entry): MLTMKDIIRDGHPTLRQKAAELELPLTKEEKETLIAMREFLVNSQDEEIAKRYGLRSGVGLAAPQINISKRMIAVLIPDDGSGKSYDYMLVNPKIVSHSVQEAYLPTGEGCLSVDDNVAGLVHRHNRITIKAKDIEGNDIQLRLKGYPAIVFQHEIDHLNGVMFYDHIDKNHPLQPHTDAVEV
In words: Inhibition of Staphylococcus aureus PDF assessed as formate release from fMAS peptide substrate after 20 mins by formate dehydrogenase coupled assay.

In data set [16] the test system is Haemophilus influenzae. The experiment in a line: Antibacterial activity against Haemophilus influenzae Q1 by broth microdilution method. In kind it is functional. Summed up:
as §2

Data set [17] has as its system Rhesus monkey. The experiment in a line: Dose normalized AUC (0 to infinity) in monkey at 5.1 mg/kg, po. The data set is classed as ADME, organism-based, Macaca mulatta. Also noted: dose 5.1 mg/kg, route oral. To be noted: in vivo. Summed up: as §1
Data set [18] is described as follows: Oral bioavailability in monkey at 5.1 mg/kg. In kind it is ADME, organism-based, Macaca mulatta. The settings on record: rhesus monkey, in vivo. Summed up:
as §1

For data set [19], the system named is Enterococcus faecalis. The experiment in a line: Antibacterial activity against Enterococcus faecalis 7 by broth microdilution method. In kind it is functional. Summed up:
as §2

Data set [20] concerns Streptococcus pneumoniae. In words: Antibacterial activity against Streptococcus pneumoniae 1629 by broth microdilution method. In kind it is functional. Summed up: as §2
Data set [21] has as its system Staphylococcus aureus. The experiment in a line: Antibacterial activity against Staphylococcus aureus Oxford by broth microdilution method. The data set is classed as functional. A digest of the protocol:
as §2

As to `CCNC(=O)NC(=O)[C@@H]1CCCN1C(=O)[C@H](CC1CCCC1)CN(O)C=O`, the AUC/dose was determined as 629.9 ng·h/mL/mg/kg in [1], 43.3 ng·h/mL/mg/kg in [11] and 111.4 ng·h/mL/mg/kg in data set [17]. Further, the MIC is at most 0.06 µg/mL in [2]; 0.5 µg/mL (≈ 1.31 µM) in [16]; 2 µg/mL (≈ 5.23 µM) in data set [19]; 0.25 µg/mL (≈ 0.654 µM) in data set [20]; 0.5 µg/mL (≈ 1.31 µM) in data set [21]. In addition, the clearance in [3] was determined as 29.4 mL/min/kg; in [4], 36.3 mL/min/kg. Further, the bioavailability was found to be 30% in data set [5], 100% in data set [10] and 20% in data set [18]. Moreover, the figures for the concentration for half-maximal inhibition (IC50) in [6], in data set [9] and in data set [15] were 4.9 nM, 0.44 nM and 2 nM, respectively. Further, the results for the log10CFU/ml in data set [7], in [12] and in data set [13] were 3.86, 4.21 and 3.86, respectively. Moreover, the remaining at 2 h, 2000 ng/mL stood at 58.6% in data set [8] and 111% in data set [14].
